According to publication PMC4828309 (European journal of immunology, 2016):
“Also recorded” adds a separate entry of the source. No end group written: not given here.

Columns and labels:
[1] = tested on: DQ2; assay: Peptide elution and HPLC-MS/MS, DQ2; design: species or system human; conditions: 293T DQ2+Ii+DM, 2 independent experiments
Summary of the method: (§1)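 About 1×10^9 sorted, stably transduced 293T cells expressing DQ+Ii or DQ+Ii+DM were lysed. DQ was captured with anti-DQ mAb SPVL3 on protein A beads. Bound peptides were eluted, separated by HPLC and sequenced by HPLC-MS/MS. Nested Ii-derived peptides were assigned to the CLIP1 core or the CLIP2 register. Results come from 2 independent experiments.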

[2] = tested on: DQ8; assay: Peptide elution and HPLC-MS/MS, DQ8; design: species or system human; conditions: 293T DQ8+Ii+DM, 2 independent experiments
Summary of the method: as §1

[3] = tested on: DQ2-8; assay: Peptide elution and HPLC-MS/MS, DQ2-8; design: species or system human; conditions: 293T DQ2-8+Ii+DM, 2 independent experiments
Summary of the method: as §1

[4] = tested on: DQ8-2; assay: Peptide elution and HPLC-MS/MS, DQ8-2; design: species or system human; conditions: 293T DQ8-2+Ii+DM, 2 independent experiments
Summary of the method: as §1

[5] = tested on: DQ1; assay: Peptide elution and HPLC-MS/MS, DQ1; design: species or system human
Summary of the method: as §1

[6] = tested on: DQ6; assay: Cell surface CLIP by flow cytometry, 293T cells expressing DQ6; type: cell-based, human; conditions: CerCLIP.1 mAb
Summary of the method: (§2)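 Human 293T cells (no endogenous Ii, DM or DQ) were lentivirally transduced with full-length DQ α/β (T2A-linked, GFP vector), Ii, and DM (mCherry vector). They were sorted for GFP, DQ and mCherry. Surface staining used PerCP-Cy5.5 Cer.CLIP1 and biotinylated SPVL3 anti-DQ with streptavidin-APC or -PE-Cy7. Gating was on matched GFP/mCherry levels. Read-outs were MFI and the CLIP/DQ MFI ratio with vs without DM, from 3 independent experiments, mean + SD.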

[7] = tested on: DQ2; assay: Cell surface CLIP by flow cytometry, 293T cells expressing DQ2; type: cell-based, human
Summary of the method: as §2

[8] = tested on: DQ8; assay: Cell surface CLIP by flow cytometry, 293T cells expressing DQ8; type: cell-based, human
Summary of the method: as §2

[9] = tested on: DQ2-8; assay: Cell surface CLIP by flow cytometry, 293T cells expressing DQ2-8 trans-dimer; type: cell-based, human
Summary of the method: as §2

[10] = tested on: DQ8-2; assay: Cell surface CLIP by flow cytometry, 293T cells expressing DQ8-2 trans-dimer; type: cell-based, human
Summary of the method: as §2

[11] = tested on: DQ1; assay: Cell surface CLIP by flow cytometry, 293T cells expressing DQ1; type: cell-based, human; conditions: 293T DQ1, even in the absence of DM, CerCLIP.1 mAb
Summary of the method: as §2

[12] = tested on: DQ alleles in T2 cells; type: cell-based, human; conditions: T2 lymphoblastoid cells, absence or presence of HLA-DM, flow cytometry
Summary of the method: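 Human B-cell hybrid T2 line (endogenous Ii, MHC class II region deleted) expressing each DQ allele with or without HLA-DM. Cells surface-stained with PerCP-Cy5.5 anti-CLIP (Cer.CLIP1) and biotinylated anti-DQ (SPVL3) detected by streptavidin-APC or -PE-Cy7, alongside isotype-matched controls. Analysed by flow cytometry.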

[13] = tested on: DQ6; assay: Peptide elution and HPLC-MS/MS, DQ6; design: species or system human; conditions: 293T DQ6+Ii+DM, 2 independent experiments
Summary of the method: as §1

[14] = tested on: DQ molecules; assay: Peptide elution and HPLC-MS/MS, several DQ molecules reported together; design: species or system human
Summary of the method: as §1

[15] = tested on: DQ8 βT89G; assay: Cell surface CLIP by flow cytometry, 293T cells expressing DQ8 βT89G mutant; type: cell-based, human; conditions: 293T + Ii, with vs without DM; βT89G disrupts one H-bond; CLIP/DQ ratio
[16] = tested on: DQ8 βE86A; assay: Cell surface CLIP by flow cytometry, 293T cells expressing DQ8 βE86A mutant; type: cell-based, human; conditions: 293T + Ii, with vs without DM; βE86A disrupts two H-bonds; CLIP/DQ ratio
[17] = tested on: sDQ6; assay: FP assay of CLIP dissociation from sDQ6; type: binding, human; conditions: 50 nM sDQ6-^488CLIP, sDM 0 to 2000 nM, 37°C, pH 5.0
Summary of the method: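 sDQ6 secreted by lentivirus-transduced 293T cells, purified by His-resin then anti-DQ affinity, and thrombin-cleaved overnight. It was loaded with Alexa 488-labelled CLIP (1:5) plus 100 nM sDM for 3 h at 37°C in pH 5.0 citrate-phosphate/NaCl/Tween buffer, then spin-desalted. 50 nM complex, 0–2000 nM sDM and 100 μM unlabelled CLIP1 were read by FP at 37°C. FP was normalised to free-peptide background; rate enhancement was expressed relative to no-DM rate.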

[18] = tested on: DQ2 with Gly at position 53; conditions: ref [22]; cited from earlier work
[19] = target: soluble recombinant HLA-DQ6 (human); assay: fluorescence polarisation
[20] = target: soluble recombinant HLA-DQ8 (human); assay: fluorescence polarisation

In the case of LPKPPKPVSKMRMATPLLMQA [CLIP1], the “CLIP1 in peptide eluate, with DM” value [1] is reported as “detected”, the “CLIP1 in peptide eluate, with DM” value [2] is reported as “detected” and the “CLIP1 in peptide eluate, with DM” value [3] is reported as “detected”. For the same molecule, the “CLIP1 in peptide eluate, with DM” value [4] was “detected”, the “CLIP peptides in eluate, no DM” value ([5]; 293T DQ1+Ii without DM) was “detected” and the “CLIP peptides in eluate, with DM” value ([5]; 293T DQ1+Ii+DM) was “not in samples co-expressing DM”.

In the case of “CLIP: Class II associated invariant chain peptide; Ii-derived, endogenous on DQ-expressing cells (Ac-VSK(Alexa Fluor 488)MRMATPLLMQ)”, the “Cell surface CLIP upon DM co-expression” value ([6]; 293T DQ6+Ii+DM, 3 independent experiments) is reported as “complete loss of cell surface CLIP”, the “Cell surface CLIP level, no DM” value ([6]; 293T DQ6+Ii, absence of DM, MFI) is reported as “high” and the “DM editing of CLIP upon DM co-expression” value ([7]; 293T DQ2+Ii+DM, CerCLIP.1 mAb, flow cytometry, 3 independent experiments) is reported as “relatively resistant to DM editing”. For the same molecule, the “Cell surface CLIP level, no DM” value ([7]; 293T DQ2+Ii, absence of DM, CerCLIP.1 mAb, flow cytometry, MFI) was “high”, the “DM editing resistance relative to DQ8 and DQ2-8” value ([7]; 293T, DQ2) was “less striking” and the “Cell surface CLIP upon DM co-expression” value ([8]; 293T DQ8+Ii+DM, CerCLIP.1 mAb, flow cytometry, 3 independent experiments) was “retain high levels of cell surface CLIP”. For the same molecule, the “Cell surface CLIP level, no DM” value ([8]; 293T DQ8+Ii, absence of DM, CerCLIP.1 mAb, flow cytometry, MFI) was “high”, the “Reduction in cell surface CLIP by DM” value ([8]; 293T cells co-expressing DM with DQ8) was “little or no reduction in CLIP levels” and the “Cell surface CLIP upon DM co-expression” value ([9]; 293T DQ2-8+Ii+DM, CerCLIP.1 mAb, flow cytometry, 3 independent experiments) was “retain high levels of cell surface CLIP”. The “Cell surface CLIP level, no DM” value ([9]; 293T DQ2-8+Ii, absence of DM, CerCLIP.1 mAb, flow cytometry, MFI) was “high”, the “Reduction in cell surface CLIP by DM” value ([9]; 293T cells co-expressing DM with DQ2-8) was “little or no reduction in CLIP levels” and the “Cell surface CLIP upon DM co-expression” value ([10]; 293T DQ8-2+Ii+DM, CerCLIP.1 mAb, flow cytometry, 3 independent experiments) was “retain high levels of cell surface CLIP”. For the same molecule, the “Cell surface CLIP level, no DM” value ([10]; 293T DQ8-2+Ii, absence of DM, CerCLIP.1 mAb, flow cytometry, MFI) was “high”, the “DM editing resistance relative to DQ8 and DQ2-8” value ([10]; 293T, DQ8-2 trans-dimer) was “less striking” and the “Cell surface CLIP level, no DM” value [11] was “no detectable CLIP peptide”. The “DM editing of CLIP in T2 cells” value [12] was “consistent with those obtained with 293T cells”, the “CLIP in peptide eluate, with DM” value [13] was “not detected” and the “CLIP peptides eluted, no DM” value ([14]; 293T DQ+Ii without DM, all DQ alleles, 2 independent experiments) was “prominently presented by all DQ alleles”.

With “PSSGLGVTKQDLGPVPM [CLIPc, reference compound]” the “CLIPc detection in eluates” value ([14]; DQ samples from 293T cells) was “detected by HPLC-MS/MS from all of the samples (DQ2, DQ2-8 and DQ8-2), except DQ8”.

For “DM: non-classical MHC protein HLA-DM catalyzing CLIP release and peptide exchange”, the “Hierarchy of DM sensitivity among DQ molecules” value ([8]; 293T DQ+Ii+DM, DQ8 compared with DQ2-8, DQ2, DQ8-2) was “DQ8 being the least sensitive, followed by DQ2-8, DQ2, and DQ8-2”, the “Change in DM sensitivity of DQ8 mutant” value [15] was “little change in DM sensitivity” and the “Change in DM sensitivity of DQ8 mutant” value [16] was “partially restore sensitivity to DM”. The “DM editing of CLIP in T2 cells” value [12] was “DQ2 and DQ2-8 were less sensitive to DM than DQ8”, the “Dissociation rate versus DM concentration” value [17] was “Peptide dissociation rates increased with increasing DM concentration; also recorded: rates appeared to saturate with increasing DM concentration” and the “DM sensitivity after Gly insertion at α53 of DQ2” value [18] was “restored DM sensitivity; also recorded: marked increase in DM-mediated rate enhancement in the dissociation of a DQ2 binding peptide”.

With Ac-VSK(Alexa Fluor 488)MRMATPLLMQ [Alexa Fluor 488-labeled N-acetylated CLIP peptide] the intrinsic half-life of the complex [19] was 7 h and the intrinsic half-life of the complex [20] was 58 h.
